Laboratory results taken from article PMC7558257 (Acta Pharmaceutica Sinica. B, 2020).

Key:
[1] = molecular target: Human dihydroorotate dehydrogenase (DHODH) (Homo sapiens, UniProt Q02127); test: In vitro DHODH enzyme inhibition assay; format: biochemical; conditions: for inhibition at 10 µM: read-out: Inhibition (%) at 10 μmol/L; for potency loss relative to naphthyl compound 24: vs. 24
[2] = test system: collagen-induced arthritis (CIA) in Wistar rats; test: Collagen-induced arthritis; format: in vivo; conditions: for volumes of paws in CIA rats compared to model rats: orally once a day for 28 days, methotrexate 0.3 mg/kg; for arthritis score (stabilized, lastly): scale 0-4, model group around 2.3
Summary of the method: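 Adult male Wistar rats (130–150 g) were immunized with emulsified bovine type II collagen on Days 1 and 7. Dosing was oral, once daily for 28 days, with 0.5% CMC-Na vehicle. Arthritis was scored 0–4 daily, blinded. Body weight was taken every 3 days, plus hind-paw volume and terminal joint histopathology. Data are mean ± SEM.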

[3] = In vivo single dose PK study in rats; conditions: male, Sprague-Dawley, rat, plasma
Summary of the method: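 Male Sprague–Dawley rats (n = 3 per route) received the test compound at 1 mg/kg i.v. or 10 mg/kg p.o. Heparinized blood was sampled at 5, 15 and 30 min and at 1, 2, 4, 8 and 24 h. Levels were quantified by LC/MS/MS, with noncompartmental PK analysis. For i.v., Cmax was taken as C0.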

ICR mice = test: Acute toxicity study in mice; format: in vivo

Human dihydroorotate dehydrogenase (DHODH), sequence (Q02127 whole entry): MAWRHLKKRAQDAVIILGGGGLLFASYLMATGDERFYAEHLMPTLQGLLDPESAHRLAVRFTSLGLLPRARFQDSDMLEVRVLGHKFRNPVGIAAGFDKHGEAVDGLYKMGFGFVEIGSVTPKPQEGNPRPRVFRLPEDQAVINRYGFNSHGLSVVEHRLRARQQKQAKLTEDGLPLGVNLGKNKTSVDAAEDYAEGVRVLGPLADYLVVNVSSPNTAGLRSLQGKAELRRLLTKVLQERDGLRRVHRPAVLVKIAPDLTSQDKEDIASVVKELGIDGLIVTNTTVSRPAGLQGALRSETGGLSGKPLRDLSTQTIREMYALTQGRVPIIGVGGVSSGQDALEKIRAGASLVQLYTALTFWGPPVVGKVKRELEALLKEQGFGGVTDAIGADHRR

Compound | IC50 [1] | inhibition at 10 µM [1] | also measured
O=C(COc1ccc2ccccc2c1)Nc1ccccc1C(=O)O [Compound 36] | 1870 ± 48 nM | 76.1% | –
C/C(=C\c1ccc2ccccc2c1)C(=O)Nc1ccc(C(F)(F)F)cc1C(=O)O [Compound 48] | 874 ± 5 nM | 87.4% | –
C/C(=C\c1ccc2ccccc2c1)C(=O)Nc1ccc(C)cc1C(=O)O [Compound 46] | 688 ± 6 nM | 82.9% | –
C/C(=C\c1ccc2ccccc2c1)C(=O)Nc1ccc(F)cc1C(=O)O [Compound 42] | – | 90% | improvement in potency for inhibition of DHODH vs. 24 ([1]; 42 vs. 24): 1 fold
C/C(=C\c1cc2ccccc2cn1)C(=O)Nc1ccccc1C(=O)O [Compound 31] | 646 ± 9 nM | 87.4% | potency loss relative to naphthyl compound 24 [1]: 8 fold
C/C(=C\c1ccc(C(F)(F)F)nc1)C(=O)Nc1ccccc1C(=O)O [Compound 13] | 6110 ± 102 nM | 69.3% | –
COc1ccc(/C=C(\C)C(=O)Nc2ccccc2C(=O)O)cc1OC [Compound 20] | 612 ± 11 nM | 91.5% | –
C/C(=C\c1ccc2ccccc2c1)C(=O)Nc1sccc1C(=O)O [Compound 49] | 2130 ± 110 nM | 79.3% | –
COc1ccc(/C=C(\C)C(=O)Nc2ccccc2C(=O)O)cc1 [Compound 14] | 561 ± 14 nM | 88.7% | –
C/C(=C\c1ccc(-c2ccccc2)cc1)C(=O)Nc1ccccc1C(=O)O [Compound 33] | 626 ± 13 nM | 89.8% | –
C/C(=C\c1ccc(C(C)(C)C)cc1)C(=O)Nc1ccccc1C(=O)O [Compound 15] | 836 ± 21 nM | 86.6% | –
COc1ccc(NC(=O)/C(C)=C/c2ccc3ccccc3c2)c(C(=O)O)c1 [Compound 47] | > 10000 nM | 48.2% | –
O=C(COc1ccccc1)Nc1ccccc1C(=O)O [Compound 10] | – | 31.7% | –
C/C(=C\c1ccc(Oc2ccccc2)cc1)C(=O)Nc1ccccc1C(=O)O [Compound 34] | 630 ± 14 nM | 90.4% | –
C/C(=C\c1ccc(Cl)c(C(F)(F)F)c1)C(=O)Nc1ccccc1C(=O)O [Compound 18] | 894 ± 63 nM | 84.6% | –
C/C(=C\c1ccc2cc(Br)ccc2c1)C(=O)Nc1ccccc1C(=O)O [Compound 26] | 448 ± 8 nM | 85.4% | –
C/C(=C\c1ccc(Cl)c(Cl)c1)C(=O)Nc1ccccc1C(=O)O [Compound 19] | 529 ± 24 nM | 91.7% | –
C/C(=C\c1ccc2c(c1)CCC2)C(=O)Nc1ccccc1C(=O)O [Compound 22] | 252 ± 17 nM | 86.9% | –
CN(Cc1cnc2nc(N)nc(N)c2n1)c1ccc(C(=O)N[C@@H](CCC(=O)O)C(=O)O)cc1 [methotrexate, reference compound] | – | – | volumes of paws in CIA rats compared to model rats ([2]; 54 at 10 and 30 mg/kg): significantly decreased
C/C(=C\c1ccc2ccccc2c1)C(=O)Nc1ccc(Br)cc1C(=O)O [Compound 45] | 1820 ± 20 nM | 80.8% | –
O=C(COc1ccc([N+](=O)[O-])cc1)Nc1ccccc1C(=O)O [Compound 9, 2-(2-(4-Nitrophenoxy)acetamido)benzoic acid] | – | 45.3% | –
C/C(=C\c1ccc2ccccc2c1Br)C(=O)Nc1ccc(F)cc1C(=O)O [Compound 55] | – | 98.6% | –
C/C(=C\c1cccc(Oc2ccccc2)c1)C(=O)Nc1ccccc1C(=O)O [Compound 35] | 597 ± 6 nM | 89.5% | –
C/C(=C\c1ccc2ccccc2c1)C(=O)Nc1ccc(Cl)cc1C(=O)O [Compound 44] | 623 ± 1 nM | 83% | –

Compound | IC50 [1] | inhibition at 10 µM [1] | also measured
C/C(=C\c1ccc2c(Cl)cccc2c1)C(=O)Nc1ccccc1C(=O)O [Compound 27] | 256 ± 9 nM | 96.8% | –
C/C(=C\c1ccc2ccccc2c1F)C(=O)Nc1ccccc1C(=O)O [Compound 28] | 57 ± 2 nM | 89.3% | –
C/C(=C\c1cc2ccccc2n1C)C(=O)Nc1ccccc1C(=O)O [Compound 32, (E)-2-(2-Methyl-3-(1-methyl-1H-indol-2-yl)acrylamido)benzoic acid] | 317 ± 8 nM | 84.3% | potency loss relative to naphthyl compound 24 [1]: 4 fold
C/C(=C\c1ccc2ccccc2c1Cl)C(=O)Nc1ccc(F)cc1C(=O)O [Compound 54] | – | 98.7% | AUC ([3]; iv, 1 mg/kg): 381 µg·h/mL; Cmax ([3]; iv, 1 mg/kg): 31.5 µg/mL; Vd ([3]; iv, 1 mg/kg): 0.069 L/kg; clearance ([3]; iv, 1 mg/kg): 2.6 mL/h/kg; half-life ([3]; iv, 1 mg/kg): 18.1 h; bioavailability ([3]; oral, 10 mg/kg): 67.1%; AUC ([3]; po, 10 mg/kg): 2560 µg·h/mL; Cmax ([3]; po, 10 mg/kg): 77.8 µg/mL; Tmax ([3]; po, 10 mg/kg): 4.67 h; half-life ([3]; po, 10 mg/kg): 21.5 h; arthritis score (stabilized, lastly) ([2]; 10 mg/kg orally once a day for 28 days): around 1; arthritis score (stabilized, lastly) ([2]; 30 mg/kg orally once a day for 28 days): ~0.6; histopathological symptoms of arthritis in ankle joints (H&E) ([2]; 54 at 10 and 30 mg/kg, after four weeks of therapy, dose-dependent): significantly alleviated; volumes of paws in CIA rats compared to model rats ([2]; 54 at 10 and 30 mg/kg): significantly decreased; behavior and mortality (ICR mice; single intragastric dose 300 and 500 mg/kg, 14 days observation, n = 3): No obvious abnormal in behaviors or mortality; morphological examination of liver and kidney (ICR mice; single intragastric dose 300 and 500 mg/kg, day 14): did not find remarkable injury; body weight change compared to control group (ICR mice; single intragastric dose 300 and 500 mg/kg, end of experiment (day 14)): no significant change in body weight; tolerated dose (ICR mice; single intragastric dose, mice): ≥ 500 mg/kg
CC(C)(Oc1ccc2ccccc2c1)C(=O)Nc1ccccc1C(=O)O [Compound 37, 2-(2-Methyl-2-(naphthalen-2-yloxy)propanamido)benzoic acid] | > 10000 nM | 20.3% | –
C/C(=C\c1ccc2ccccc2c1)C(=O)Nc1cc(F)ccc1C(=O)O [Compound 43] | > 10000 nM | 34.9% | –
C/C(=C\c1ccc(C)c(Cl)c1)C(=O)Nc1ccccc1C(=O)O [Compound 17] | 384 ± 16 nM | 91% | –
C/C(=C\c1ccccc1)C(=O)Nc1ccccc1C(=O)O [Compound 11] | – | 85.6% | –
COC(=O)c1ccccc1NC(=O)/C(C)=C/c1ccc2ccccc2c1 [Compound 52, Methyl (E)-2-(2-methyl-3-(naphthalen-2-yl)acrylamido)benzoate] | > 10000 nM | 29.6% | DHODH inhibition, result in words [1]: completely inactive
C/C(=C\c1ccc2ccccc2c1)C(=O)Nc1ccccc1C(N)=O [Compound 51] | 5350 ± 172 nM | 66.9% | –
COc1ccc2cc(/C=C(\C)C(=O)Nc3ccccc3C(=O)O)ccc2c1 [Compound 25] | 129 ± 8 nM | 88.2% | –
C/C(=C\c1ccc2ccccc2c1Cl)C(=O)Nc1ccccc1C(=O)O [Compound 29] | 78 ± 3 nM | 96.4% | –
C/C(=C\c1ccc2ccccc2c1)C(=O)Nc1ccncc1C(=O)O [Compound 50, (E)-4-(2-Methyl-3-(naphthalen-2-yl)acrylamido)nicotinic acid] | 1691 ± 14 nM | 74.1% | –
O=C(/C=C/c1ccc2ccccc2c1)Nc1ccccc1C(=O)O [Compound 38] | 712 ± 12 nM | 87.5% | –
C/C(=C\c1cc(Cl)cc(Cl)c1)C(=O)Nc1ccccc1C(=O)O [Compound 21] | 724 ± 28 nM | 89.4% | –
C/C(=C\c1ccc(C(F)(F)F)cc1)C(=O)Nc1ccccc1C(=O)O [Compound 12] | 1040 ± 40 nM | 82.3% | –
C/C(=C\c1ccc2ccccc2c1Br)C(=O)Nc1ccccc1C(=O)O [Compound 30] | 58 ± 1 nM | 90.2% | –
C/C(=C\c1ccc2ccccc2c1F)C(=O)Nc1ccc(F)cc1C(=O)O [Compound 53] | – | 98% | –
C/C(=C\c1ccc(C)c(C)c1)C(=O)Nc1ccccc1C(=O)O [Compound 16] | 394 ± 4 nM | 92.9% | –
O=C(Nc1ccccc1C(=O)O)/C(Cl)=C/c1ccc2ccccc2c1 [Compound 39] | 61 ± 1 nM | 88.6% | –
CC/C(=C\c1ccc2ccccc2c1)C(=O)Nc1ccccc1C(=O)O [Compound 41] | 606 ± 31 nM | 82.8% | –
O=C(Nc1ccccc1C(=O)O)/C(Br)=C/c1ccc2ccccc2c1 [Compound 40] | 85 ± 4 nM | 88.6% | –
C/C(=C\c1ccc2ccccc2c1)C(=O)Nc1ccccc1C(=O)O [Compound 24] | 75 ± 2 nM | 93.9% | –
C/C(=C\c1ccc2c(c1)CCCC2)C(=O)Nc1ccccc1C(=O)O [Compound 23] | 115 ± 1 nM | 85.2% | –
